Bioassay records deposited in PubChem BioAssay by several laboratories.
Shown are actives, neighbours in structure and some others; about 3.1% of the full set was active somewhere.
ADAM10 inh: inhibits human ADAM10. recombinant ADAM10, EDANS/DABCYL FRET peptide cleavage, 3 h. inhibition, % at 7 µM. hit rate 0.62% among 370,000. O14672;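 active = inhibition above a per-campaign cutoff equal to the mean of compounds falling between control-based bounds plus 3 SD, cut at about 20% in these data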;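 note: 0% = DMSO wells while the 100% control is not disclosed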
Lipid droplet: modulators of hepatic lipid droplet formation. AML12 mouse hepatocytes, oleate lipid droplets, BODIPY imaging. inhibition, % at 6.5 µM. hit rate 0.4% among 240,000. AID 1656;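 active = lipid droplet intensity inhibited by at least 50%, with more than 500 cells counted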
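Material: mouse AML12 hepatocyte cell line, fixed after treatment; Timing: compound with oleate, overnight; Technique: high-content imaging of BODIPY-stained droplets and DAPI nuclei; Probe or stimulus: oleate, 100 µM final; Dosing: compound at 6.5 µM only.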
aDG glyco up: increases alpha dystroglycan glycosylation. activation, % at 10 µM. Pro5-aDG cells, alpha-DG glycosylation AlphaScreen (IIH6); 0% Pro5, 100% B10-LARGE cell signal. AID 624168. hit rate 0.22% among 360,000;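 active = activation of at least 8% versus controls, or a plate z-score of at least 8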;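 note: Pro5 are CHO cells carrying HIG-tagged alpha-DG that lacks glycosylation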
V-ATPase pHluor: alters yeast V-ATPase proton transport; hit rate 0.37% among 350,000; AID 504577; response, % at 10 µM; S. cerevisiae, pHLuorin cytosolic pH fluorescence; in the data active = response mostly above about 7.3%, no sharp cut-off; inactive = mostly below about 5.4%; note: actives read high
ADAM17 inh: inhibits human ADAM17 | inhibition, % at 6.95 µM | recombinant ADAM17, EDANS/DABCYL FRET peptide cleavage | hit rate 0.83% among 370,000;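 active = inhibition above the mean of compounds lying between control limits plus 3 SD, set per campaign, cut at about 8.5% in these data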;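 note: 0% = DMSO-only wells as the low control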
Target sequence (P78536 215-824 limits assumed): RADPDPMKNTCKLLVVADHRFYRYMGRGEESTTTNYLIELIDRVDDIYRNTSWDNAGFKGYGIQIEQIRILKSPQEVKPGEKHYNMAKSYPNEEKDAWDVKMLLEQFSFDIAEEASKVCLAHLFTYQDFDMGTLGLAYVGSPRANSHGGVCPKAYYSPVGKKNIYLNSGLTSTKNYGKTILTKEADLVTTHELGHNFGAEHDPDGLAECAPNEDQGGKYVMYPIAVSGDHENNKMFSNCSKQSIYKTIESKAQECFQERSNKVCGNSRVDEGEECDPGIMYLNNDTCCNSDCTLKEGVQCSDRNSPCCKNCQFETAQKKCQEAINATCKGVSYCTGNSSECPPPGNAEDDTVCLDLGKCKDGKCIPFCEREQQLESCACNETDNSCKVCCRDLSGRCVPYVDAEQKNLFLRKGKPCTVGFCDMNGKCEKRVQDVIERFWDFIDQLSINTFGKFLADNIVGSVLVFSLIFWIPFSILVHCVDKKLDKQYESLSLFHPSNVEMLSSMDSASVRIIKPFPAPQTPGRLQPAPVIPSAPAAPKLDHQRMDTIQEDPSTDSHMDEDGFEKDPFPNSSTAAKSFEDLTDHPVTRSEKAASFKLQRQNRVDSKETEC
MPTP block: inhibitors of mitochondrial permeability transition pore. hit rate 1.4% among 360,000. inhibition, % at 10 µM. isolated mouse mitochondria, Ca2+ swelling absorbance, 30 min;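 active = inhibition of 50% or more, scaled per plate between neutral and stimulator controls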;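 note: 0% = DMSO wells given calcium and 100% = 1 mM EGTA wells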
ADAM10 counter: inhibits human ADAM10 in ADAM17 exosite counter-screen. inhibition, % at 6.95 µM. shares compounds with ADAM17 inh. hit rate 47% among 2,900. recombinant ADAM10, EDANS/DABCYL FRET peptide cleavage, 3 h;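 active = mean inhibition over the triplicate runs exceeds the activity threshold set in the earlier primary screen, cut at about 20% in these data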;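 note: 0% = DMSO wells and 100% = marimastat wells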
ADAM17 confirm: confirmation of inhibitors of human ADAM17; shares compounds with ADAM17 inh; hit rate 65% among 2,900; inhibition, % at 6.95 µM; recombinant ADAM17, EDANS/DABCYL QFRET peptide cleavage;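 active = mean inhibition across replicates above the hit cutoff set in the primary screen, cut at about 8.5% in these data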;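 note: 0% = DMSO wells and 100% = marimastat wells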
The depositor's hits bear a star.

Results for CCCOc1ccc(C2/C(=C(\O)c3c(C)[nH]c(C(=O)OC)c3C)C(=O)C(=O)N2CCN(C)C)cc1 (stereo unspecified) ?
ADAM10 inh: -8; aDG glyco up: 0; V-ATPase pHluor: 1; ADAM17 inh: 9.9*; MPTP block: -5; ADAM10 counter: 2; ADAM17 confirm: 3

What do the screens show for `O=C(CNC(=S)N(Cc1ccccc1)Cc1ccccc1F)NCc1ccccc1`?
ADAM10 inh: 12; Lipid droplet: -7; aDG glyco up: 1; V-ATPase pHluor: 1; ADAM17 inh: 9.1*; MPTP block: 0; ADAM10 counter: 30*; ADAM17 confirm: 13*

How did C[C@H]1[C@@H](OC(=O)NCc2ccc(Cl)cc2)CC[C@@]23CCCN2C(=O)CCC[C@@H]13 do in these assays?
ADAM10 inh: -7; ADAM17 inh: -7

How did Nn1c(SCC(=O)N2CCOCC2)nnc1-c1n[nH]c2c1CCC2 do in these assays?
ADAM10 inh: -1; ADAM17 inh: 0

What do the screens show for `O=C(Cn1cnc2c(NCc3ccccc3)ncnc21)N1CCN(c2ccccn2)CC1`?
ADAM10 inh: -23; aDG glyco up: 0; V-ATPase pHluor: 0; ADAM17 inh: -8; MPTP block: -1

Results for c1ccc(CCC2Cc3ccccc3N2)cc1 (stereo unspecified) ?
ADAM10 inh: -6; aDG glyco up: 0; V-ATPase pHluor: -3; ADAM17 inh: 0; MPTP block: 1

How did O=S(=O)(c1ccc(F)cc1)N(CCO)CC(O)Cn1c2ccccc2c2ccccc21 (stereo unspecified) do in these assays?
ADAM10 inh: 15; Lipid droplet: -26; aDG glyco up: 0; V-ATPase pHluor: 2; ADAM17 inh: 9.0*; MPTP block: 2; ADAM10 counter: 7; ADAM17 confirm: 6

Results for Fc1ccc(Cn2c(SCc3ccc(F)c(C(F)(F)F)c3)nnc2C(F)(F)F)cc1 ?
ADAM10 inh: 16; aDG glyco up: 0; V-ATPase pHluor: 2; ADAM17 inh: 8.8*; MPTP block: -3; ADAM10 counter: 37*; ADAM17 confirm: 17*

How did COc1ccc(/C=N/NC(N)=S)cc1OC(=O)c1ccccc1 do in these assays?
ADAM10 inh: -1; Lipid droplet: -6; aDG glyco up: 0; V-ATPase pHluor: -2; ADAM17 inh: 9.1*; MPTP block: 0; ADAM10 counter: 10; ADAM17 confirm: 8

Results for O=C1c2cccc(OCC(=O)N3CCCc4ccccc43)c2CCN1Cc1ccc(Br)cc1 ?
ADAM10 inh: 17; Lipid droplet: -46; aDG glyco up: 0; V-ATPase pHluor: 1; ADAM17 inh: 9.7*; MPTP block: 2; ADAM10 counter: 10; ADAM17 confirm: 12*

How did CC(C)N1CCc2c(sc(NC(=O)C(F)(F)F)c2-c2nc3ccccc3s2)C1 do in these assays?
ADAM10 inh: -413; ADAM17 inh: -115

What do the screens show for `COc1ccc(CCNC(=O)c2c(N)[nH]c(C(=O)c3ccccc3)c2-c2ccc(N(C)C)cc2)cc1`?
ADAM10 inh: 9; ADAM17 inh: 2

What do the screens show for `CCC[C@H]1[C@@H](NC(=O)C2CCC2)CC[C@@]23CCCN2C(=O)CCC[C@@H]13`?
ADAM10 inh: -5; ADAM17 inh: -4

How did O=C(COn1nnc2ccc(S(=O)(=O)N3CCOCC3)cc21)NCCc1ccccc1 do in these assays?
ADAM10 inh: 8; aDG glyco up: 0; V-ATPase pHluor: -4; ADAM17 inh: 13*; MPTP block: 0; ADAM10 counter: -2; ADAM17 confirm: 1

How did COC(=O)c1c(-c2cccc3ccccc23)csc1NC(=O)Cc1ccc(OC)c(OC)c1 do in these assays?
ADAM10 inh: 17; Lipid droplet: -35; aDG glyco up: 0; V-ATPase pHluor: 0; ADAM17 inh: 10*; MPTP block: 2; ADAM10 counter: 14; ADAM17 confirm: 10*

How did CCc1c(C(=O)C(C)O)c2n3c1CCC[C@@H]3CC2 (stereo partly specified) do in these assays?
ADAM10 inh: -11; ADAM17 inh: -6

What do the screens show for `Cc1noc(C)c1NC(=O)Nc1ccc2c(c1)C(=O)N([C@H](C)CO)C[C@H](C)[C@H](CN(C)C(=O)NC1CCCCC1)OCCCC[C@@H](C)O2`?
ADAM10 inh: 4; aDG glyco up: 2; V-ATPase pHluor: 0; ADAM17 inh: 9.8*; MPTP block: 0; ADAM10 counter: 27*; ADAM17 confirm: 7

How did CN(C)c1ccc(C(CNS(=O)(=O)c2ccc3ccccc3c2)c2c[nH]c3ccccc23)cc1 (stereo unspecified) do in these assays?
ADAM10 inh: 19; Lipid droplet: 38; aDG glyco up: 0; V-ATPase pHluor: 0; ADAM17 inh: 9.1*; MPTP block: -3; ADAM10 counter: 26*; ADAM17 confirm: 20*

What do the screens show for `Cc1ccc(S(=O)(=O)N(C)CC(O)Cn2c3ccccc3c3ccccc32)cc1` (stereo unspecified)?
ADAM10 inh: 16; Lipid droplet: -4; aDG glyco up: 0; V-ATPase pHluor: -3; ADAM17 inh: 11*; MPTP block: 2; ADAM10 counter: 21*; ADAM17 confirm: 11*

How did O=C(Nc1cc(Sc2nc3ccccc3s2)cc([N+](=O)[O-])c1)c1ccccc1F do in these assays?
ADAM10 inh: -4; aDG glyco up: -1; V-ATPase pHluor: -4; ADAM17 inh: -1; MPTP block: 21

What do the screens show for `COc1cccc(C2C(C#N)=C(N)Oc3c2oc(CO)cc3=O)c1` (stereo unspecified)?
ADAM10 inh: -2; Lipid droplet: 12; aDG glyco up: 0; V-ATPase pHluor: -3; ADAM17 inh: 14*; MPTP block: -4; ADAM10 counter: 6; ADAM17 confirm: 11*

How did COC(=O)c1cc(-c2ccc(C)cc2)c(=O)n2c1CCC2 do in these assays?
ADAM10 inh: -38; ADAM17 inh: -13

What do the screens show for `Cc1cc(NS(=O)(=O)c2ccc(NC(=O)Nc3cccc(C(F)(F)F)c3)cc2)no1`?
ADAM10 inh: 7; Lipid droplet: 2; aDG glyco up: 0; V-ATPase pHluor: 1; ADAM17 inh: 0; MPTP block: -1

What do the screens show for `O=C(CSc1nc2ccccc2o1)Nc1nc2ccc(Br)cc2s1`?
ADAM10 inh: -4; Lipid droplet: -15; aDG glyco up: 0; V-ATPase pHluor: 0; ADAM17 inh: -5; MPTP block: -1
